The data set is classed as in vivo. Particulars: mouse. In short, it runs like this: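 Mice dosed i.p.; horizontal brain sections taken at time points over 24 h, treated by laser-assisted chemical transfer with CHCA as matrix, and imaged by MALDI MSI for the test compound and its metabolite. Relative intensities in brain regions and lateral ventricles cross-checked by LC‒MS/MS. Three biological and technical replicates; mean ± SD from three animals.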

What is called Tmax is the time at which the peak concentration occurs. For the molecule `Cc1nc2n(c(=O)c1CCN1CCC(c3noc4cc(F)ccc34)CC1)CCCC2` [RISP, risperidone], the Tmax (male, ICR, brain, ip, 20 mg/kg) was about 15 min. For the same molecule, the “brain regional distribution after 2 h” value (after 2 h, i.p. RISP 20 mg/kg) is on record as “a small amount of parent drug was only observed in the lateral ventricles”. The brain regional distribution entry (after i.p. administration of RISP 20 mg/kg, around peak) was “mainly observed in the frontal cortex, striatum, and hippocampus regions”.

These data come from article PMC9279630 (Acta Pharmaceutica Sinica. B, 2021).
